Results pooled from the literature.
Compare with care: the assays were run in different laboratories.

| Compound | cell line | test | setting | IC50 [µM] |
| --- | --- | --- | --- | --- |
| CC(C)C[C@H](NC(=O)[C@H](Cc1ccccc1)NC(=O)c1cnccn1)B(O)O | J82 | cell growth or viability, ATP luminescence |  | 0.01 |
| CCN(CC)CCNC(=O)COc1ccc(OC)cc1 | FaDu | cell growth or viability | 72 h | > 20 |
| CC(C)/N=C1\c2cc(C(N)=O)nc3c(N)c(Cl)c(N)c(c23)N1C | Calu-3 | cell growth or viability |  | 0.77 |
| CC(=O)CC(c1ccccc1)c1c(O)c2ccccc2oc1=O (stereo not drawn) | FaDu | cell growth or viability | 72 h | > 20 |
| COc1cc(Nc2nccc(-c3cnn4nc(OC)ccc34)n2)cc(C(F)(F)F)c1 | SAOS-2 | cell growth or viability, ATP luminescence |  | 0.32 |
| COc1c(C)c(OC)c2c(c1C)OC(c1ccccc1)CC2=O (stereo not drawn) | FaDu | cell growth or viability, SRB | 72 h | > 50 |
| Cc1ccc(S(=O)(=O)N[C@@H](Cc2ccccc2)C(=O)CCl)cc1 | THP-1 | TNF-α release, inhibitor | 17 h, LPS-stimulated | 1.08 |
| COc1cccc(C(=O)O[C@@H]2CN3Cc4c(cc5c(c4OC)OCO5)[C@@]24C=C[C@H](OC)C[C@@H]34)c1 | SAOS-2 | cell growth or viability, WST-1 |  | 6.9 |
| CCCn1cnc2cc(/C=C/C(=O)NO)ccc2c1=O | SW-620 | cell growth or viability, SRB | 48 h | 1.34 |
| Cc1ccc(O)cc1 | B16F0 | cell growth or viability, MTT | 48 h | 1900 |
| N#Cc1cc([N+](=O)[O-])c2sc(C(N)=O)[n+]([O-])c2c1 | THP-1 | TNF-α release, inhibitor | 17 h, LPS-stimulated | 2.96 |
| Cc1[nH]c2ccccc2c1CCNCc1ccc(/C=C/C(=O)NO)cc1 | C13 | cell growth or viability, crystal violet |  | 0.0093 |
| Cc1ccc2nc(-c3ccco3)n(Cc3ccccc3)c2c1 | MCF7 | cell growth or viability, MTT |  | 41.5 |
| CN(C)CC[C@@H](c1ccc(Cl)cc1)c1ccccn1 | FaDu | cell growth or viability | 72 h | > 20 |
| O=c1[nH]cc(S(=O)(=O)Nc2cccc(-c3nnc(-c4cccc(Cl)c4)o3)c2)c(=O)[nH]1 | NCI-H441 | cell growth or viability, MTT | 24 h | 4.29 |
| O=C(/C=C/c1ccc2ncn(CC3CCCC3)c(=O)c2c1)NO | SW-620 | cell growth or viability, SRB | 48 h | 1.19 |
| N[C@@H](CC(=O)N1CCN(C(c2ccc(F)cc2)c2ccc(F)cc2)CC1)C(=O)N1Cc2ccccc2C1 | NOMO-1 | cell growth or viability, ATP luminescence | 48 h | 4.7 |
| O=c1c(O)c(-c2ccc(O)cc2)oc2cc(O)cc(O)c12 | HEp-2 | cell growth or viability, WST-1 | 48 h | 30.3 |
| CC[C@@]1(O)C(=O)OCc2c1cc1n(c2=O)Cc2cc3ccccc3nc2-1 | P388 | cell growth or viability, MTT | 96 h | 0.014 |
| Nc1c2c(nc3ccccc13)CCCC2O (stereo not drawn) | FaDu | cell growth or viability | 72 h | > 20 |
| COc1ccc(-c2nc3ccccc3[nH]2)cc1O | MCF7 | cell growth or viability, MTT | 48 h | 29.7 |
| CC1(C)CC[C@]2(C)CC[C@]3(C)C(=CC[C@@H]4[C@@]5(C)CC[C@H](O)C(C)(C)[C@@H]5CC[C@]43C)[C@@H]2C1 | HEp-2 | cell growth or viability, WST-1 | 48 h | 85.6 |
| COc1ccc(-c2nc3ccc(C)cc3[nH]2)cc1OC | MCF7 | cell growth or viability, MTT | 48 h | > 100 |
| O=C1Nc2ccc(Cl)cc2[C@@](C#CC2CC2)(C(F)(F)F)O1 | FaDu | cell growth or viability | 72 h | > 20 |
